# An excerpt weighted towards active compounds, which were near 0.92% of everything screened.
# N-glyco inh – blocks N-linked glycosylation in D54 reporter cells; D54 ERlucT glycosylation luciferase reporter, 24 h; percent of 100 nM tunicamycin response; reporter increase, % at 12.5 µM; hit rate 0.23% among 360,000; AID 588692;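 active = mean luciferase reporter signal, scaled so untreated is 0 and the glycosylation-blocking control 100, at or above a set limit in every replicate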;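 also: luciferase carries N-glycosylation sites so blocking glycosylation raises the light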
# FN deposit inh – fibronectin deposition inhibition. AH1F fibroblasts, Alexa488-fibronectin deposition fluorescence, overnight. hit rate 0.086% among 350,000. inhibition, % at 12.6 µM;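 active = mean inhibition across replicates of 30% or more, regardless of how many single replicates reach that level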
#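 Assay system: AH1F fibroblast monolayer, labelled fibronectin deposition. Amount: 10000 cells per well. Also added: labelled fibronectin 24 nM. Compound: single-point pinned compound. Incubation: cell attachment 1 h, compound and FN exposure overnight. Detection: fluorescence after three HBSS washes, excitation 485 nm, emission 525 nm. Read-out: inhibition of fibronectin deposition signal.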
# RAD54 inh – inhibitors of human RAD54 branch migration | RAD54 Holliday junction branch migration, FAM/BHQ fluorescence | inhibition, % at 10.4 µM | AID 602329 | hit rate 0.14% among 360,000;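 active = mean normalized replicate activity at least 40 and at least half of replicates scoring 40 or more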;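 also: inhibitors cause a drop in the FAM fluorescence signal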
# Target sequence (Q92698 whole entry, looked up): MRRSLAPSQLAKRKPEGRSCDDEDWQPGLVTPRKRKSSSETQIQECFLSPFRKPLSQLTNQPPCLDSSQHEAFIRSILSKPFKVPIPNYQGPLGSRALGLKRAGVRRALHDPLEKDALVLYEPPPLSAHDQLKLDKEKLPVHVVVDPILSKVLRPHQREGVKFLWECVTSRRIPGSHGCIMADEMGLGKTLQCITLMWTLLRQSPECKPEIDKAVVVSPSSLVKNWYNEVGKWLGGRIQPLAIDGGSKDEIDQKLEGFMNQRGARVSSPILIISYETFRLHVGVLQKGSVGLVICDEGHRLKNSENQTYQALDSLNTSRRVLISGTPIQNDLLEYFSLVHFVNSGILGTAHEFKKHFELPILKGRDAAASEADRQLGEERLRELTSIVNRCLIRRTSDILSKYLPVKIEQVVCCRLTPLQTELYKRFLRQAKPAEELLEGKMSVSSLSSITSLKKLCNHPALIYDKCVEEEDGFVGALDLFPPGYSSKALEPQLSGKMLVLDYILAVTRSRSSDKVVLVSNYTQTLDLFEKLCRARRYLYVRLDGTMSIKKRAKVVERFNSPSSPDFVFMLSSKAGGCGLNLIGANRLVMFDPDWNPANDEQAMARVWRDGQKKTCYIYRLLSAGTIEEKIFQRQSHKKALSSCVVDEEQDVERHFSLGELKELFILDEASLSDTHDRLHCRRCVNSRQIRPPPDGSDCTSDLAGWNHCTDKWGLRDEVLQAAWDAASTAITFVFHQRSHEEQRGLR
# RAD52 anneal inh – RAD52 (human) annealing inhibition. inhibition, % at 18.7 µM. P43351. recombinant RAD52 DNA annealing, FRET fluorescence. hit rate 0.46% among 360,000;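 active = every replicate showing at least 50% inhibition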
# AF4-AF9 inh – blocks AF4 peptide binding to human AF9; AlphaScreen, biotin-AF4 peptide binding to FLAG-AF9; AID 651704; inhibition, % at 10 µM; hit rate 0.47% among 350,000;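 active = every replicate reaching a set inhibition limit, whatever the replicate mean, cut at about 25% in these data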
# Numbers stand for hits; n = inactive; x = no result shown; ! = not active in a repeat.
SMILES,N-glyco inh,FN deposit inh,RAD54 inh,RAD52 anneal inh,AF4-AF9 inh
CN(C)S(=O)(=O)c1ccc(N2CCCC2)c(C(=O)Nc2nccs2)c1,78.9,n,n,n,n
CCOC(=O)N1CCN(C(=O)C2CCN(c3nnc(-n4cccc4)s3)CC2)CC1,n,n,n,n,n
Cc1cc(-c2nn(-c3ccccc3F)cc2CN2CCN(c3ccncc3)CC2)c(C)s1,n,n,n,n,32
Cc1ccc(Cl)cc1-n1c(SCC(=O)NCCC2=CCCCC2)nc2n[nH]c(C)c2c1=N,n,n,x,n,n
COc1cccc(NC(=O)Nc2ccc3c(c2)C(=O)N(C)C[C@H](OC)[C@@H](C)CN[C@H](C)CO3)c1,x,n,n,67,n
O=C(NCCN1CCCC1)[C@H]1[C@H](CO)[C@H]2Cn3c(cccc3=O)[C@@H]1N2C(=O)NC1CCCC1,x,x,x,n,n
C[C@H]1CN([C@@H](C)CO)C(=O)c2cc(-c3ccc(C#N)cc3)cnc2O[C@H]1CN(C)C(=O)c1ccccc1,x,n,n,n,n
CCN1CCN(Cc2ccc(NC(=O)c3cc(NC(=O)N4CCNC4=O)cc(OC)c3)cc2C(F)(F)F)CC1,n,n,n,n,n
COc1ccc(NC(=O)N2C[C@@H]3N[C@H](C2)[C@@H]3c2ccc(-c3ccc(OC)cc3)cc2)cc1,x,n,x,68,n
CCCCCc1cc(=O)oc2c(C(CCN(CC)CC)c3cc(OC)c(OC)c(OC)c3)c(OC)cc(OC)c12 (centres undefined),n,n,n,57.5,n
CCCC(=O)Nc1ccc2c(c1)C(=O)N(C)[C@H]1CC[C@H](CC(=O)Nc3cn(C)nc3C)O[C@H]1CO2,x,n,n,n,n
COc1cc(/C=C/C(=O)c2ccc3c(c2)OCCO3)cc(OC)c1OC,42,n,n,n,n
CO[C@@H]1CN(C)C(=O)c2cc(NS(=O)(=O)CC(F)(F)F)ccc2OC[C@H](C)N(CCC(F)(F)F)C[C@H]1C,x,n,n,n,n
Cc1ccccc1-c1ccc(C2[C@@H]3CN(S(=O)(=O)c4ccccc4C)C[C@H]2N3)cc1 (some centres undefined),x,n,x,72!,n
CCCCNC(=S)NCC(c1ccccc1)c1c[nH]c2ccccc12 (centres undefined),n,n,n,n,n
COc1ccc(-c2ccc([C@H]3[C@@H](CO)N4C(=O)CN(Cc5ccc(C)cc5)C[C@@H]34)cc2)cc1,x,x,x,n,n
CN(c1ccc(Cl)cc1)c1cc(=O)n(C)c2ccccc12,n,x,n,x,x
C[C@H]1CN([C@@H](C)CO)C(=O)c2c(c3ccccc3n2C)-c2ccccc2CO[C@H]1CN(C)CC1CCCCC1,x,n,x,x,x
C[C@@H]1CN([C@H](C)CO)C(=O)Cc2cc(NC(=O)CCCN(C)C)ccc2O[C@@H]1CN(C)Cc1ccc(-c2ccccc2)cc1,x,n,n,79,n
Cc1cc(Cl)ccc1OCCCC(=O)NO,81,x,n,x,x
Oc1[nH]c2ccc(Br)cc2c1N=NC(=S)N1CCOCC1,n,31,n,n,x
C[C@@H]1CN([C@@H](C)CO)C(=O)Cc2cc(NC(=O)CCCN(C)C)ccc2O[C@H]1CN(C)Cc1ccc(C(=O)Nc2ccccc2N)cc1,x,x,x,83,31
CC(C)NC(=O)N(C)C[C@H]1Oc2ccc(NS(C)(=O)=O)cc2C(=O)N([C@H](C)CO)C[C@H]1C,x,n,n,n,n
O=S(=O)(c1ccccc1F)N1CC[C@@H]2[C@H]1c1cc(-c3cccc(F)c3)ccc1N[C@@H]2CO,x,64,n,x,x
COc1ccc(-c2sc(Nc3ccccc3)n[n+]2-c2ccccc2)cc1Br,n,n,n,n,n
SMILES,N-glyco inh,FN deposit inh,RAD54 inh,RAD52 anneal inh,AF4-AF9 inh
Cc1c2c(cc3c1[nH]c1ccccc13)C=NCC2,n,n,58,n,n
Cc1cc(C(=O)Nc2cccc3c2O[C@H](CN(C)C(=O)Nc2c(C)noc2C)[C@H](C)CN([C@@H](C)CO)C3=O)n(C)n1,x,n,n,n,n
COc1ccccc1C#Cc1ccc([C@H]2[C@H](CO)N3CCCCN(C(=O)C4CCCC4)C[C@@H]23)cc1,x,x,n,56,n
C[C@H]1COCn2nncc2CC[C@@H](Cc2ccccc2)C(=O)N1,x,n,x,x,x
O=C(CSc1nc2cc(Cl)ccc2s1)N1CCN(C(=O)c2ccco2)CC1,n,x,x,x,x
C[C@@H]1CCCCO[C@@H](CN(C)Cc2ccc(C(=O)O)cc2)[C@@H](C)CN([C@H](C)CO)C(=O)c2cc(NC(=O)c3ccncc3)ccc2O1,x,x,n,76,n
C[C@H](CO)N1C[C@H](C)[C@H](CN(C)S(C)(=O)=O)Oc2ccc(NC(=O)CCCCCC(=O)Nc3ccccc3N)cc2C1=O,x,x,x,n,n
Cn1ccc2c(N3c4ccccc4CCc4ccccc43)cc3c(c21)C1CCC3C1 (centres undefined),n,x,n,n,n
COc1ccc(CNC(=O)C[C@@H]2CC[C@H]3[C@H](COc4ccc(NC(=O)C(C)C)cc4C(=O)N3C)O2)cc1,x,n,n,n,n
CN(C)c1ccc2c(c1)[C@H]1C[C@H](CC(=O)NCCN3CCCCC3)O[C@H](CO)[C@H]1O2,x,n,n,56,n
Cn1ccc2c(N3CCOCC3)cc3c(c21)C1CCC3C1 (centres undefined),n,n,n,n,26.2
O=S(=O)(c1ccc(F)cc1)N1CCCCN2[C@H](C1)[C@H](c1ccc(-c3ccccc3F)cc1)[C@@H]2CO,x,x,n,n,n
CN1CCN(C(=O)C[C@H]2C[C@H]3c4cc(NC(=O)NC5CCCC5)ccc4O[C@H]3[C@H](CO)O2)CC1,x,n,n,n,n
Cc1cc(=O)[nH]c(N/N=C/c2c(C)nn(-c3ccccc3)c2Cl)n1,n,n,x,n,n
C[C@@H]1CN([C@H](C)CO)C(=O)c2cccc(NC(=O)c3ccc(-c4nccs4)cc3)c2O[C@H]1CN(C)Cc1ccc(C(F)(F)F)cc1,x,x,n,x,n
CN(CCc1ccccc1)C(=O)c1ccc(NC(=O)Cc2ccc(NC(=O)C3CCN(C(=O)C4CCC4)CC3)cc2)cc1,n,n,n,n,28
CN1CCN(C(=O)c2cccc(-c3cnc4cnc(-c5ccccc5Oc5ccccc5)cn34)c2)CC1,n,40,n,n,n
Cc1cccc(Nc2nc(-c3ccc(O)c(O)c3)cs2)n1,n,n,n,n,25.7
CN1CCN(C(=O)[C@H]2[C@H](CO)[C@H]3Cn4c(ccc(-c5cccnc5)c4=O)[C@H]3N2CC2CC2)CC1,x,x,n,n,n
CCCN1C[C@H](C)[C@@H](OC)CN(C)C(=O)c2cc(NC(=O)c3ccno3)ccc2OC[C@@H]1C,x,n,n,n,n
CO[C@@H]1CN(C)C(=O)c2cc(NC(C)=O)ccc2OC[C@H](C)N(Cc2cncnc2)C[C@H]1C,x,n,x,n,n
N#Cc1ccc(-c2ccc3c(c2)[C@H]2[C@H](CCN2S(=O)(=O)c2cccc(F)c2)[C@@H](CO)N3)cc1,x,n,n,n,n
Cn1cc([N+](=O)[O-])c(C(=O)Nc2cc(Oc3ccccc3)cc([N+](=O)[O-])c2)n1,n,40.4,x,n,n
O=C(COc1ccc2ccc(=O)oc2c1)Nc1ccc(CCO)cc1,n,n,n,n,n

# Bioassay records: PubChem, Broad Institute
